The record followed here is ChEMBL document CHEMBL1126907, “Possible contribution of a glutathione conjugate to the long-duration action of beta-funaltrexamine” (J Med Chem, 1993).

The IC50 is the concentration at which inhibition is half-maximal.

The subject of assay [1] is Mus musculus. Briefly: Equivalent antagonist potencies of compound was measured after 24 hr of icv administration. It is filed as functional.
Assay [2] relates to Mus musculus. As to the kind of experiment: Equivalent antagonist potencies of compound was measured after 24 hr of sc administration. The format is functional.
The target of assay [3] is Mu-type opioid receptor (Cavia porcellus, UniProt P97266). As to the kind of experiment: Inhibitory concentration against mu-opioid receptor in guinea pig ileum. The format is tissue-based. The method in brief: (§1)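 Electrically stimulated guinea pig ileum longitudinal muscle or mouse vas deferens. Agonist IC50 for inhibition of the stimulated response was determined as described previously.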

Assay [4] deals with Mu-type opioid receptor (Mus musculus, UniProt P42866). Briefly: Inhibitory concentration against mu-opioid receptor in mouse vas deferens. The method in brief: as §1
Assay [5] in a line: Inhibitory concentration of ethylketazocine determined after treating with conjugate for 60 min of guinea pig ileum then divided by control IC50 in same preparation. The format is functional. In short, it runs like this:
(§2)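 Electrically stimulated guinea pig ileum was incubated with conjugate (1 × 10^-6 M) for 60 min, then washed ≥40 times with buffer. The agonist IC50 (ethylketazocine or morphine) was then divided by the control IC50 in the same preparation. Assays were run in triplicate, with se reported.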

A short description of assay [6]: Inhibitory concentration of morphine determined after treating with conjugate for 60 min of guinea pig ileum then divided by control IC50 in same preparation. It is filed as functional. The method in brief: as §2
The nature of assay [7]: Ratio of effective dose of morphine at 72 hr after antagonism treatment by icv administration (4.8 nmol) divided by its control ED50. The format is functional. The method in brief: (§3)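 Mice, radiant heat tail-flick. Antagonist given icv at 4.8 nmol/mouse. At the stated interval afterwards, morphine was given sc and the test read 30 min later. Morphine ED50 after treatment was divided by control ED50. 95% confidence limits come from three or four animals.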

The nature of assay [8]: Ratio of Equivalent antagonist potencies after 24 hr of icv administration/Equivalent antagonist potencies after 24 hr of sc administration was determined. It is filed as functional.
Assay [9] can be described thus: Ratio of effective dose of morphine at 24 hr after antagonism treatment by icv administration (4.8 nmol) divided by its control ED50. The format is functional. The method in brief: as §3
Assay [10] can be described thus: Ratio of effective dose of morphine at 24 hr after antagonism treatment by sc administration divided by its control. It is filed as functional. In short, it runs like this:
(§4)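 Mice, radiant heat tail-flick. Antagonist given sc at 5 mg/kg. At the stated interval, sc morphine was given 30 min before testing. Post-treatment morphine ED50 was divided by control ED50. 95% confidence limits come from three or four animals.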

Assay [11] in a line: Ratio of effective dose of morphine at 2 hr after antagonist treatment by icv administration (4.8 nmol) divided by its control. It is filed as functional. In short, it runs like this:
as §3

Assay [12] can be described thus: Ratio of effective dose of morphine at 30 min after antagonism treatment by sc administration divided by its control. The format is functional. In short, it runs like this: as §4
Assay [13] deals with Mus musculus. As to the kind of experiment: Equivalent antagonist potencies of compound was measured after 24 hr of sc administration; antagonist dose. It is filed as functional.
Assay [14] is described as follows: (§5) Ratio of effective dose of morphine at 24 hr after antagonism treatment by icv administration in mouse (4.8 nmol) divided by its control ED50. It is filed as functional. In short, it runs like this:
(§6)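 Mice got antagonist icv at 4.8 nmol/mouse. At set times afterwards, morphine was given sc, and radiant heat tail-flick antinociception was measured 30 min later. The morphine ED50 was divided by the control ED50. Results are given with 95% confidence limits from three or four animals.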

Assay [15] in a line: (§7) Ratio of effective dose of morphine at 24 hr after antagonism treatment by sc administration in mouse divided by its control. It is filed as functional. In short, it runs like this:
(§8)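 Mice got antagonist sc at 5 mg/kg. At 30 min or 24 h, sc morphine was given 30 min before radiant heat tail-flick testing. The morphine ED50 was divided by the control ED50, with 95% confidence limits from three or four animals.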

The nature of assay [16]: (§9) Ratio of effective dose of morphine at 2 hr after antagonist treatment by icv administration in mouse (4.8 nmol) divided by its control. The format is functional. The method in brief:
as §6

A short description of assay [17]: (§10) Ratio of effective dose of morphine at 30 min after antagonism treatment by sc administration in mouse divided by its control. It is filed as functional. In short, it runs like this: as §8
Assay [18] relates to Mus musculus. As to the kind of experiment: Equivalent antagonist potencies of compound was measured after 24 hr of icv administration; antagonist dose. The format is functional.
Assay [19] is described as follows: Ratio of effective dose of morphine at 48 hr after antagonism treatment by icv administration in mouse (4.8 nmol) divided by its control ED50. It is filed as functional. The method in brief: as §6
Assay [20] can be described thus: Ratio of effective dose of morphine at 72 hr after antagonism treatment by icv administration in mouse (4.8 nmol) divided by its control ED50. It is filed as functional. The method in brief: as §6
Assay [21] deals with Mus musculus. The assay is described as §5. It is filed as functional. In short, it runs like this: as §6
Assay [22] has as its system Mus musculus. Described as §7. It is filed as functional. The method in brief:
as §8

The test system of assay [23] is Mus musculus. Described as §9. It is filed as functional. The method in brief: as §6
Assay [24] relates to Mus musculus. Described as §10. The format is functional. In short, it runs like this:
as §8

Assay [25] concerns Mus musculus. Briefly: Equivalent antagonist potencies of compound was measured after 24 hr of sc administration in mice; antagonist dose. It is filed as functional.
The subject of assay [26] is Mus musculus. As to the kind of experiment: Equivalent antagonist potencies of compound was measured after 24 hr of icv administration in mice; antagonist dose. It is filed as functional.
Assay [27] is described as follows: Ratio of effective dose of morphine at 24 hr after antagonism treatment by icv administration in mice (4.8 nmol) divided by its control ED50. The format is functional. In short, it runs like this:
as §6

Assay [28] in a line: Ratio of effective dose of morphine at 24 hr after antagonism treatment by sc administration in mice divided by its control). The format is functional. The method in brief:
as §8

Assay [29] in a line: Ratio of effective dose of morphine at 2 hr after antagonist treatment by icv administration in mice (4.8 nmol) divided by its control. It is filed as functional. The method in brief:
as §6

Assay [30] in a line: Ratio of effective dose of morphine at 30 min after antagonism treatment by sc administration in mice divided by its control. The format is functional. In short, it runs like this: as §8
A short description of assay [31]: Ratio of Equivalent antagonist potencies after 24 hr of icv administration/Equivalent antagonist potencies after 24 hr of sc administration in mice was determined. The format is functional.

Sequence of Mu-type opioid receptor (Mus musculus, UniProt P42866) (P42866 whole entry): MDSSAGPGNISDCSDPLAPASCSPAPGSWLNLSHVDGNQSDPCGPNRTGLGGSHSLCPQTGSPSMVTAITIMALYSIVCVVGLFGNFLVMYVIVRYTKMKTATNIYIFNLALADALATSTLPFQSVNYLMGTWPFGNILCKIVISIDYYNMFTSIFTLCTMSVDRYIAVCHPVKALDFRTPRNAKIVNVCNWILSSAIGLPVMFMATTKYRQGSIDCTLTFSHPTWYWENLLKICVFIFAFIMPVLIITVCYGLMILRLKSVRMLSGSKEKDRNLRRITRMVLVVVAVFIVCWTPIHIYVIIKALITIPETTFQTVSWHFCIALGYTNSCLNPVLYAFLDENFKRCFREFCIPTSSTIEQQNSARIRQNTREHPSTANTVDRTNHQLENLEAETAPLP
Sequence of Mu-type opioid receptor (Cavia porcellus, UniProt P97266) (P97266 whole entry): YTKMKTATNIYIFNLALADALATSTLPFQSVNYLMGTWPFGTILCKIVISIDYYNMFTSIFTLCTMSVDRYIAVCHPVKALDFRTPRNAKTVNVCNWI

Consider `COC(=O)/C=C/C(=O)N[C@@H]1CC[C@@]2(O)[C@H]3Cc4ccc(O)c5c4[C@@]2(CCN3CC2CC2)[C@H]1O5`, for which the results for the Inhibition with Mus musculus [1] and with Mus musculus [2] were 0.034 µM/kg and 2.5 µM/kg, respectively. The IC50 on Mu-type opioid receptor [3] is 4.8 nM; at Mu-type opioid receptor [4] it was 82 nM. For the same compound, the Ratio in assay [5] is reported as 1.1; in assay [6], 19.5; in [7] it was 2.4; in [8], 74; in [9] it was 6.6; in [10], 3.9. For the same compound, the Ratio in [11] is listed as 9.7; in [12], 3.9.

As for `COC(=O)CC(SCC(N)C(=O)O)C(=O)N[C@@H]1CC[C@@]2(O)[C@H]3Cc4ccc(O)c5c4[C@@]2(CCN3CC2CC2)[C@H]1O5` (stereo not given in full), the values for the Inhibition with Mus musculus [13] and in the assay with Mus musculus [18] were 5 µM/kg and 0.004 µM/kg, respectively. The IC50 against Mu-type opioid receptor [3] is 22 nM; against Mu-type opioid receptor [4], 140 nM. In addition, the Ratio amounted to 42.2 in assay [14]; 1.3 in [15]; 4.8 in [16]; 1.4 in assay [17]; 1 in [5]; 1.7 in [6]. The Ratio in [19] was found to be 2.8; in assay [8], 1250; in assay [20], 1.3.

Regarding `NC(CSCC(=O)N[C@@H]1CC[C@@]2(O)[C@H]3Cc4ccc(O)c5c4[C@@]2(CCN3CC2CC2)[C@H]1O5)C(=O)O` (stereo not given in full), the Ratio with Mus musculus [21] came out at 0.57; with Mus musculus [22] it was 1.3; in the assay with Mus musculus [23] it was 3; in the assay with Mus musculus [24], 3.

Regarding `COC(=O)CC(SCC(NC(=O)CCC(N)C(=O)O)C(=O)NCC(=O)O)C(=O)N[C@@H]1CC[C@@]2(O)[C@H]3Cc4ccc(O)c5c4[C@@]2(CCN3CC2CC2)[C@H]1O5` (stereo not given in full), the Inhibition was 3 µM/kg in the assay on Mus musculus [25] and 0.036 µM/kg in the assay on Mus musculus [26]. Besides, the IC50 against Mu-type opioid receptor [3] was determined as 41 nM; against Mu-type opioid receptor [4], 280 nM. Further, the Ratio in [5] is 0.3; in [6], 1.2; in [27], 6.3; in assay [28] it was 2.6; in assay [29] it was 3.1; in assay [30], 3.8. In addition, the Ratio in assay [31] was found to be 83.
